In ChEMBL document CHEMBL1128239, “Structure-activity relationships of lactone ring-opened analogs of the antimalarial 1,2,4-trioxane artemisinin” (J Med Chem, 1995):
≈ marks a conversion by molar mass, not a printed value.

What was measured:
Plasmodium falciparum [1] = experiment: In vitro antimalarial activity against Plasmodium falciparum W-2; assay type: functional, organism-based
Plasmodium falciparum [2] = experiment: In vitro antimalarial activity against Plasmodium falciparum D6; assay type: functional, organism-based
Mus musculus [3] = experiment: In vivo antimalarial activity against Plasmodium berghei. Activity expressed as ED90.; assay type: functional
Outline: (§1)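 Mice infected with drug-sensitive N strain of P. berghei; compound given subcutaneously as a single daily dose for 4 days. ED50 and ED90 reported in mg/kg.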

Mus musculus [4] = experiment: In vivo antimalarial activity against Plasmodium berghei. Activity expressed as ED50.; assay type: functional; outline: as §1

Row | SMILES | IC50 (Plasmodium falciparum [1]) [ng/mL] | IC50 (Plasmodium falciparum [2]) [ng/mL] | ED90 (Mus musculus [3]) [mg/kg] | ED50 (Mus musculus [4]) [mg/kg]
1 | CO[C@H]1O[C@@]2(C)CC[C@H]3CCC[C@@H](CCOCc4ccccc4)[C@]31OO2 | 3 (≈ 0.00828 µM) | 8 (≈ 0.0221 µM) |  | 
2 | CO[C@H]1O[C@@]2(C)CC[C@H]3CCC[C@@H](CCOCc4ccc(F)cc4)[C@]31OO2 | 4.5 (≈ 0.0118 µM) | 3 (≈ 0.00789 µM) | 13.5 | 7.6
3 | CO[C@H]1O[C@@]2(C)CC[C@H]3CCC[C@@H](CCOCc4ccccn4)[C@]31OO2 | 7 (≈ 0.0193 µM) | 18 (≈ 0.0495 µM) |  | 
4 | CO[C@H]1O[C@@]2(C)CC[C@H]3CCC[C@@H](CCOCc4cc[n+](C)cc4)[C@]31OO2.[I-] | 85 |  |  | 
5 | C[C@H]1[C@H](OC(=O)CCC(=O)[O-])O[C@@H]2O[C@@]3(C)CC[C@H]4[C@H](C)CC[C@@H]1[C@@]24OO3.[Na+] [SODIUM ARESUNATE] |  |  | 4.9 | 1.5
6 | CO[C@H]1O[C@@]2(C)CC[C@H]3CCC[C@@H](CCOCc4ccncc4)[C@]31OO2 | 7.5 (≈ 0.0206 µM) | 10 (≈ 0.0275 µM) |  | 
7 | CO[C@H]1O[C@@]2(C)CC[C@H]3CCC[C@@H](CCOCc4ccc(-c5ccccc5)cc4)[C@]31OO2 | 6 (≈ 0.0137 µM) | 6 (≈ 0.0137 µM) |  | 
